These results are taken from PMC3594046 (Bioorganic & medicinal chemistry letters, 2013).

Usually EC50 stands for the concentration giving half of the maximal effect.

SMILES strings stand for the structures.

Experiment [1] concerns the target T1, TRβ-LBD / SRC2-2 peptide interaction (Homo sapiens, UniProt P10828).
T1 sequence (P10828 217-461 limits assumed): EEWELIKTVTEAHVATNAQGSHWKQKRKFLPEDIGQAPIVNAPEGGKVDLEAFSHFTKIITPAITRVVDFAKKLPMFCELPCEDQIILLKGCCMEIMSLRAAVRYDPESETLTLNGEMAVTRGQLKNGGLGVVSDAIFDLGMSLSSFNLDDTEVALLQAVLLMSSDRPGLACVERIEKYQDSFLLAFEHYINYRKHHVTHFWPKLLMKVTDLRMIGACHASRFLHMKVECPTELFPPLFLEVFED
As to the kind of experiment: Fluorescence polarization. In kind it is binding. In short, it runs like this:
(§1)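 Fluorescence polarization competition assays: TRβ-LBD with Texas Red-labelled SRC2-2 peptide, and VDR with SRC2-3 peptide. Test compounds were 3-fold serially diluted in DMSO from a 10,000 μM top concentration and pin-transferred into the assay solutions. Each run was in triplicate and repeated twice, giving 6 replicates. EC50 is reported as the mean with standard deviation.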
Background: Polarisation of emitted light reports the rotation of a fluorescent probe.

Another experiment concerns the target T2, TRα / SRC2-2 interaction (Homo sapiens, UniProt P10827).
T2 sequence (P10827 1-410 isoform P10827-2): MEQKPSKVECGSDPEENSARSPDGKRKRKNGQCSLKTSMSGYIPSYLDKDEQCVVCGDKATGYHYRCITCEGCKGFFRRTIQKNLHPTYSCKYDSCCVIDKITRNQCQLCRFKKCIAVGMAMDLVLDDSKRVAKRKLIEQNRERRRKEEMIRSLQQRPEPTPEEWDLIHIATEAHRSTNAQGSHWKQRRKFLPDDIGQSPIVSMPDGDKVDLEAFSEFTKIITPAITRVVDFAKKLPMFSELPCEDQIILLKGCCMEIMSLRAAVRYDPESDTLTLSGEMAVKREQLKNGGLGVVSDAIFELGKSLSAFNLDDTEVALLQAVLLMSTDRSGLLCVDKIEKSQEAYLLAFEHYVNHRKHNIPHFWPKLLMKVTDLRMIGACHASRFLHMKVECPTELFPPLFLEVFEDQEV
As to the kind of experiment: FP competition assay, TRα-coactivator. In kind it is binding. The note with it: in words.

Experiment [2] concerns PEPCK gene transcription (TR-responsive) in HepG2 cells. Nature of the experiment: RT-PCR of T3-induced PEPCK transcription in HepG2 cells. Type of experiment: cell-based. The note with it: HepG2, co-treated with T3 (100 nM) and compound (1 μM and 100 nM), 24 h. An outline of the steps: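 HepG2 cells were co-treated for 24 h with T3 (100 nM) and test compound at 1 μM or 100 nM. Controls were a T3 ligand antagonist and a known coactivator antagonist. mRNA was isolated and converted to cDNA, and diluted cDNA was used for real-time PCR of PEPCK. Fold induction was calculated by the ΔΔCt method, with two independent experiments in triplicate and standard errors.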

Experiment [3] deals with T3, vitamin D receptor (VDR) / SRC2-3 interaction (Homo sapiens, UniProt P11473).
T3 sequence (P11473 1-427): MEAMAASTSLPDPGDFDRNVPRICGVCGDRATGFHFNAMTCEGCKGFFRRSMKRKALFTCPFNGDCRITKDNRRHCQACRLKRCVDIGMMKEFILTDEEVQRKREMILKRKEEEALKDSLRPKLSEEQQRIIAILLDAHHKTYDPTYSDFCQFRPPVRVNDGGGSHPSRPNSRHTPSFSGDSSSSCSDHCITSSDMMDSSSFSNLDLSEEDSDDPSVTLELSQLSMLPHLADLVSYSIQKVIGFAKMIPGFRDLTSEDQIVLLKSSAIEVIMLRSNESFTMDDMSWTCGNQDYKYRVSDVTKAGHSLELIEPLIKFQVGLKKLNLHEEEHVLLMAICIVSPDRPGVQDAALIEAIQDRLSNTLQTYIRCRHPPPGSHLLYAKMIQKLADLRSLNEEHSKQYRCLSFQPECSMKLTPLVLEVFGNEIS
Nature of the experiment: FP competition assay, VDR-SRC2-3 interaction. In kind it is binding. An outline of the steps: as §1

`CS(=O)(=O)c1ccc(C(=O)NCC(=O)N(Cc2ccccc2)Cc2ccccc2)cc1[N+](=O)[O-]` [3{1,18}] gave a concentration giving a half-maximal response (EC50) in experiment [1] of 3.6 µM. The “TRα-COA antagonism compared with TRβ” value at TRα / SRC2-2 interaction is “slightly more potency against TRα”. Also, the “Transcription of the PEPCK gene” value in experiment [2] is “inhibited by the MSNBA 3{1,18} in dose-dependent manner”.
On to `CN(CC(=O)NC12CC3CC(CC(C3)C1)C2)C(=O)c1ccc(S(C)(=O)=O)c([N+](=O)[O-])c1` [3{4,1}], for which the half-maximal effective concentration (EC50) in experiment [1] is above 60 µM.
On to `CS(=O)(=O)c1ccc(C(=O)NCC(=O)N(Cc2ccccc2)c2ccccc2)cc1[N+](=O)[O-]` [3{1,13}], for which the “TRα-COA antagonism compared with TRβ” value on TRα / SRC2-2 interaction is reported as “slightly more potency against TRα”.
In turn, `CS(=O)(=O)c1ccc(C(=O)NCC(=O)NC23CC4CC(CC(C4)C2)C3)cc1[N+](=O)[O-]` [3{1,1}] returned a half-maximal effective concentration (EC50) in experiment [1] of 16 µM.
Still for that read-out and setting: in the case of `CS(=O)(=O)c1ccc(C(=O)NCCCC(=O)NC23CC4CC(CC(C4)C2)C3)cc1[N+](=O)[O-]` [3{3,1}] it was 11 µM.
In experiment [1], `CCCN(C(=O)CN(C)C(=O)c1ccc(S(C)(=O)=O)c([N+](=O)[O-])c1)c1ccccc1` [{4,12}] yielded an EC50 above 60 µM.
Still for that read-out and setting: in the case of `CN(CC(=O)N(Cc1ccccc1)Cc1ccccc1)C(=O)c1ccc(S(C)(=O)=O)c([N+](=O)[O-])c1` [{4, 18}] it was above 60 µM.
Same read-out and setting: then `CCCN(C(=O)CNC(=O)c1ccc(S(C)(=O)=O)c([N+](=O)[O-])c1)c1ccccc1` [3{1,12}], with 6.6 µM; and `CN(C(=O)CNC(=O)c1ccc(S(C)(=O)=O)c([N+](=O)[O-])c1)c1ccccc1` [3{1, 11}], with 5.8 µM.
On to `CS(=O)(=O)c1ccc(C(=O)NCCCC(=O)N2CCN(c3ccc(C(F)(F)F)cc3)CC2)cc1[N+](=O)[O-]` [3{3,24}], for which the “Activity against TR-SRC interaction” value in experiment [1] (FP assay, in words) is “inactive”. In addition, in experiment [3], the EC50 was 7 µM.
